The source made the active and inactive calls. The calls are words filed in the database; no cut-off is given here.
How the values were obtained:
[1] = molecular target: T1, Acetylcholinesterase (Homo sapiens, UniProt P22303); assay: Inhibition of human recombinant AChE using acetylthiocholine iodide as substrate preincubated for 5 mins followed by substrate addition measured for 5 mins by Ellman's method
[2] = molecular target: T2, Cholinesterase (Homo sapiens, UniProt P06276); assay: Inhibition of human serum BuChE using butyrylthiocholine as substrate preincubated for 5 mins followed by substrate addition measured for 5 mins by Ellman's method
T2 sequence (P06276 whole entry): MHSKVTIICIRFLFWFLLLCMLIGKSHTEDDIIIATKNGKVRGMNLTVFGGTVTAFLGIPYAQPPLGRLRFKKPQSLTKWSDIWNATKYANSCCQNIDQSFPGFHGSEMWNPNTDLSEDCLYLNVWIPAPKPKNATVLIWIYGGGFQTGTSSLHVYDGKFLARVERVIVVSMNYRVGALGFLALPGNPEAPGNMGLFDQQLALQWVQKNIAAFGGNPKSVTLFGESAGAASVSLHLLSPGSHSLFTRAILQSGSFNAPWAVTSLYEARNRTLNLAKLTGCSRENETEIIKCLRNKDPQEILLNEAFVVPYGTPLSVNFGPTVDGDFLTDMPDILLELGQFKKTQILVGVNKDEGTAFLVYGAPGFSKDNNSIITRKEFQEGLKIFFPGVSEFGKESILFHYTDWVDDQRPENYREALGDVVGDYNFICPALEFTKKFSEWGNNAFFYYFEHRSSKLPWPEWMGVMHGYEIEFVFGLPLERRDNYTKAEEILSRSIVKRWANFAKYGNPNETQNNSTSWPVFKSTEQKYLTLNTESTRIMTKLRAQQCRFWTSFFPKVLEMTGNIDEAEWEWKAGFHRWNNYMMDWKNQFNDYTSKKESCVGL
Outline: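 Spectrophotometric Ellman assay with butyrylcholinesterase from human serum, with donepezil as reference. IC50 is reported in µM as mean ± SEM, n = 5.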

[3] = molecular target: T3, Amine oxidase [flavin-containing] A (Homo sapiens, UniProt P21397); assay: Inhibition of human recombinant MAOA using p-tyramine as substrate incubated for 15 mins by fluorimetric method
T3 sequence (P21397 whole entry): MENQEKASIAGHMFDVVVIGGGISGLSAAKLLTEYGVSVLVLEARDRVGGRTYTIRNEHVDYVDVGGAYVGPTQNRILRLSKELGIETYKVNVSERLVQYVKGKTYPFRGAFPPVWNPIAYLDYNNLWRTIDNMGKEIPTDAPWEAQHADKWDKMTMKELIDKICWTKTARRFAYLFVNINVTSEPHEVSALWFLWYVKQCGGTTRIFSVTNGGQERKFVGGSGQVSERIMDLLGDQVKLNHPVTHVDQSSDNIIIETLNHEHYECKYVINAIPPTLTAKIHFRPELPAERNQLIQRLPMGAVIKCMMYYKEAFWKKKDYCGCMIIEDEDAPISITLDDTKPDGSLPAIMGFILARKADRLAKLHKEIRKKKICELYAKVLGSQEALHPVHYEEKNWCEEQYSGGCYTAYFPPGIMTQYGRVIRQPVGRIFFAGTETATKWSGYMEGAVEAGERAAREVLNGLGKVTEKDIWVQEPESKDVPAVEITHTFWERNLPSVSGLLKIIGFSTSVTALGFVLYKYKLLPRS

[4] = molecular target: T4, Amine oxidase [flavin-containing] B (Homo sapiens, UniProt P27338)
T4 sequence (P27338 whole entry): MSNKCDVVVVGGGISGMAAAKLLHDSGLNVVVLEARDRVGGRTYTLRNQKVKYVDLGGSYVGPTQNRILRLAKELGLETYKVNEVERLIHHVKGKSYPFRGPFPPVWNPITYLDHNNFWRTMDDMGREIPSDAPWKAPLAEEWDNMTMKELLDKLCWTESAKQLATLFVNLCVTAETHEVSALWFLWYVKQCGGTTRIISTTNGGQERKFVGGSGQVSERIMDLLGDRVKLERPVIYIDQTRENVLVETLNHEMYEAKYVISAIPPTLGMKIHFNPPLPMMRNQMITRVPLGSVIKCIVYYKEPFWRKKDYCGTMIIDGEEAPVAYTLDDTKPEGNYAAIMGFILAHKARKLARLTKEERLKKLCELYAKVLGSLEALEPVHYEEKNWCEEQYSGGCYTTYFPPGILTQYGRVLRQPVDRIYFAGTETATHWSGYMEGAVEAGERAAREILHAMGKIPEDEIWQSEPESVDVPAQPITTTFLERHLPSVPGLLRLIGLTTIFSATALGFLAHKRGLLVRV

[5] = Antioxidant activity assessed as AAPH free radical scavenging activity by measuring trolox equivalent by oxygen radical absorbance capacity method; type: functional
Outline: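 Oxygen radical absorbance capacity (ORAC) assay with trolox as the standard. Fluorescence was read on a plate reader with 485-P excitation and 520-P emission filters. Values are expressed as trolox equivalents, mean ± SEM (n = 5).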

[6] = molecular target: T3, Amine oxidase [flavin-containing] A; assay: Inhibition of human recombinant MAOA at 100 uM using p-tyramine as substrate incubated for 15 mins by fluorimetric method; conditions: 0.25 h
Outline: (§1)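 Recombinant hMAO-A or hMAO-B (baculovirus-infected BTI insect cells), amount set to oxidize 165 pmol p-tyramine/min, preincubated with compound 15 min at 37 °C. Reaction started with Amplex Red, 1 U/mL horseradish peroxidase and 1 mM p-tyramine. Resorufin fluorescence read at 37 °C (ex 545/em 590 nm), minus enzyme-free phosphate-buffer background.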

[7] = molecular target: T2, Cholinesterase; assay: Inhibition of human serum BuChE at 10 uM using butyrylthiocholine as substrate preincubated for 5 mins followed by substrate addition measured for 5 mins by Ellman's method relative to control
Outline: (§2)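 Spectrophotometric Ellman assay with recombinant human AChE or BuChE from human serum. Percent inhibition is given at a single concentration of 10 µM. Results are mean ± SEM, n = 5.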

[8] = molecular target: Beta-secretase 1 (Homo sapiens) (UniProt P56817); assay: Inhibition of human BACE1 at 10 uM using Rh-EVNLDAEFK-Quencher as substrate after 60 mins by FRET assay relative to control
Beta-secretase 1 (Homo sapiens), sequence (P56817 whole entry): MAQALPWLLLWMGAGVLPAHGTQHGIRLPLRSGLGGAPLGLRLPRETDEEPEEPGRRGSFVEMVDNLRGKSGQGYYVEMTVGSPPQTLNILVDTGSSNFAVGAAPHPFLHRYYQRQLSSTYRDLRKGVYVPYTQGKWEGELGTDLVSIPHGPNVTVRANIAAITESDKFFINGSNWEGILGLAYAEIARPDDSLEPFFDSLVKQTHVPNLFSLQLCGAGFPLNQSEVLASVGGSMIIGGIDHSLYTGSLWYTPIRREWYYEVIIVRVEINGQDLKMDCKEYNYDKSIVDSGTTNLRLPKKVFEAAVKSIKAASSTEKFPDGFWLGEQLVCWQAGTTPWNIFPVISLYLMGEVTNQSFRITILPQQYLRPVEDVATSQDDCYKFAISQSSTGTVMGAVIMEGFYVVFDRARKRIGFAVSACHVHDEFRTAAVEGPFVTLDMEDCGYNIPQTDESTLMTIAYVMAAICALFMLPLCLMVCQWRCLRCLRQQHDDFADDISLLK
Outline: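 FRET-based assay on human recombinant BACE-1, run per the manufacturer's protocol; compounds tested at 10 μM, read as percent inhibition.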

[9] = test system: SH-SY5Y; assay: Neuroprotective activity against rotenone/oligomycin A-induced mitochondrial oxidative stress in human SH-SY5Y cells assessed as increase in cell viability at 0.3 uM after 24 hrs by MTT assay relative to control; type: functional
Outline: (§3)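 SH-SY5Y cells, passage <13, were seeded at 8x10^4/well for 2 days. Then co-incubated 24 h with compound (0.1, 0.3, 1, 3 µM) plus rotenone 30 µM/oligomycin A 10 µM in F-12/EMEM with 1% FBS; 0.1% DMSO vehicle and 10 nM melatonin control. MTT 0.5 mg/ml final, 2 h at 37 °C, formazan in DMSO read at 540 nm. Normalized to untreated control; triplicates of ≥3 cultures, mean ± SEM.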

[10] = Potentiation of rotenone/oligomycin A-induced mitochondrial oxidative stress in human SH-SY5Y cells at 0.1 to 3 uM after 24 hrs by MTT assay; type: ADME, cell-based; outline: as §3
[11] = molecular target: T4, Amine oxidase [flavin-containing] B; assay: Inhibition of human recombinant MAOB at 100 uM using p-tyramine as substrate incubated for 15 mins by fluorimetric method; conditions: 0.25 h; outline: as §1
[12] = molecular target: T1, Acetylcholinesterase; assay: Inhibition of human recombinant AChE at 10 uM using acetylthiocholine iodide as substrate preincubated for 5 mins followed by substrate addition measured for 5 mins by Ellman's method relative to control; outline: as §2
[13] = test system: Neural stem cell; assay: (§4) Induction of differentiation of C57BL/6 mouse subgranular zone-derived neural stem cell into neuronal phenotype assessed as increase in level of beta-3 tubulin expressing cells in neurosphere at 10 uM preincubated for 7 days followed by cell attachment onto poly-L-lysine-coated coverslip in presence of serum and absence of exogenous growth factor for 3 days by DAPI staining-based florescence microscopy; type: functional
Outline: (§5)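 Adult (3-month) male C57BL/6 mouse SGZ dentate gyrus neural stem cells grown as neurospheres for 7 days with compound (10 µM). Then adhered on 100 μg/mL poly-L-lysine coverslips for 3 more days with serum, without exogenous growth factors, compound present. Immunocytochemistry for β-III-tubulin (TuJ) and MAP-2 with Alexa-fluor secondaries and DAPI nuclei, imaged by fluorescence microscopy, inner and distal neurosphere areas.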

[14] = test system: Neural stem cell; assay: as §4, with “MAP2” for “beta-3 tubulin”; type: functional; outline: as §5

T1 sequence (P22303 whole entry): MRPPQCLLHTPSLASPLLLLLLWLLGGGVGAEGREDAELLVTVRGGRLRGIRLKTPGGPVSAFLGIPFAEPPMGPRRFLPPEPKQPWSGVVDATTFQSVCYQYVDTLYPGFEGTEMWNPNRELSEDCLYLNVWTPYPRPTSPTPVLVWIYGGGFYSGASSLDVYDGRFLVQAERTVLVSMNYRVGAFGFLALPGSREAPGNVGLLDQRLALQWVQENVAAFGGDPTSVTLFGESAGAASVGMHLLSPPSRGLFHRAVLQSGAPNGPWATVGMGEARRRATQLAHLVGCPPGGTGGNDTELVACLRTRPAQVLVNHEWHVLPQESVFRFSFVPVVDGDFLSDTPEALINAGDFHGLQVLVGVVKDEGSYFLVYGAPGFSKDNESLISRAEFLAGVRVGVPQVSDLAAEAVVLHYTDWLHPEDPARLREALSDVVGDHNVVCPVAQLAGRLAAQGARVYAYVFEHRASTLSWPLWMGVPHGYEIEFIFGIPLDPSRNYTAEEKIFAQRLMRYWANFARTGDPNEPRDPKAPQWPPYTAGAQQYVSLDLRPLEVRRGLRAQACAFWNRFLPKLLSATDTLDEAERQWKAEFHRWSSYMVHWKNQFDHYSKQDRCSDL

| Compound | IC50 [1] [µM] | IC50 [2] [µM] | IC50 [3] [µM] | IC50 [4] [µM] | Activity [5] [equiv] | inhibition at 100 µM [6] [%] | inhibition [7] [%] | inhibition [8] [%] | Activity [9] | Activity [10] | inhibition at 100 µM [11] [%] | inhibition [12] [%] | Activity [13] | Activity [14] |
| --- | --- | --- | --- | --- | --- | --- | --- | --- | --- | --- | --- | --- | --- | --- |
| O=C(/C=C/c1ccc(O)cc1)NCCC1CCN(Cc2ccccc2)CC1 | 1.01 | 0.93 | 57.5 | > 100 | 1.7 | – | – | – | – | – | – | – | – | – |
| COc1cccc(/C=C/C(=O)NCCC2CCN(Cc3ccccc3)CC2)c1 | 0.75 | 0.98 | – | > 100 | – | 45 to 55 | – | – | – | – | – | – | – | – |
| O=C(/C=C/c1cccc(O)c1)NCCC1CCN(Cc2ccccc2)CC1 | 1.12 | 1.02 | – | > 100 | 2.2 | 45 to 55 | – | – | – | – | – | – | – | – |
| O=C(/C=C/c1ccc(O)cc1O)NCCC1CCN(Cc2ccccc2)CC1 | 0.99 | 0.26 | 5.5 | 8.3 | 1.3 | – | – | – | – | – | – | – | – | – |
| COc1cccc(/C=C/C(=O)Nc2ccc(CN(C)Cc3ccccc3)cc2)c1 | 4.67 | – | > 100 | > 100 | 0.6 | – | 35 | 23 to 33 | – | – | – | – | – | – |
| COc1cc(/C=C/C(=O)NCCC2CCN(Cc3ccccc3)CC2)ccc1O | 0.39 | 0.076 | 11.4 | 13.1 | 1.8 | – | – | – | 30 - 35% | Non-Toxic | – | – | – | – |
| COc1ccc(/C=C/C(=O)NCCC2CCN(Cc3ccccc3)CC2)cc1 | 0.49 | 0.76 | – | – | – | 45 to 55 | – | – | – | – | 45 to 55 | – | – | – |
| COc1ccc(/C=C/C(=O)NCCC2CCN(Cc3ccccc3)CC2)cc1OC | 0.26 | 0.69 | > 100 | – | 0.4 | – | – | – | – | – | 45 to 55 | – | – | – |
| COc1cc(/C=C/C(=O)Nc2ccc(CN(C)Cc3ccccc3)cc2)ccc1O | – | – | – | – | 1.5 | – | 45 | 23 to 33 | – | – | – | 33 | – | – |
| COc1ccc(/C=C/C(=O)Nc2ccc(CN(C)Cc3ccccc3)cc2)cc1 | 5.76 | – | > 100 | > 100 | – | – | 25 | 23 to 33 | – | – | – | – | – | – |
| COc1cc(/C=C/C(=O)Nc2cccc(CN(C)Cc3ccccc3)c2)ccc1O | 5.99 | 5.89 | 4.5 | 7.7 | 1.4 | – | – | 23 to 33 | 30 - 35% | Non-Toxic | – | – | – | – |
| COc1ccc(/C=C/C(=O)NCCC2CCN(Cc3ccccc3)CC2)c(OC)c1 | 0.63 | 4.39 | > 100 | > 100 | – | – | – | – | – | – | – | – | – | – |
| CN(Cc1ccccc1)Cc1ccc(NC(=O)/C=C/c2ccc(O)cc2)cc1 | – | – | 29.7 | 29 | 1.8 | – | 30 | – | – | – | – | 46 | – | – |
| COc1ccc(/C=C/C(=O)Nc2ccc(CN(C)Cc3ccccc3)cc2)cc1OC | 3.98 | > 10 | – | – | 0.4 | – | – | – | – | – | – | – | – | – |
| O=C(/C=C/c1ccc(O)c(O)c1)NCCC1CCN(Cc2ccccc2)CC1 | 1.75 | 0.69 | 3.5 | 6 | 1 | – | – | – | – | – | – | – | Active | Active |
| COc1ccc(/C=C/C(=O)Nc2ccc(CN(C)Cc3ccccc3)cc2)c(OC)c1 | 8.73 | > 10 | > 100 | > 100 | 0.5 | – | – | – | – | – | – | – | – | – |
| CN(Cc1ccccc1)Cc1ccc(NC(=O)/C=C/c2cccc(O)c2)cc1 | 3.49 | – | – | – | 3.2 | 45 to 55 | 46 | – | 30 - 35% | Non-Toxic | 45 to 55 | – | – | – |
